According to ChEMBL document CHEMBL1240482, “Synthesis and antiproliferative evaluation of certain indeno[1,2-c]quinoline derivatives. Part 2” (J Med Chem, 2010):
Active and inactive are the calls of the source. The calls are words filed in the database; no cut-off is given here.

Key:
Detroit 551 [1] = test: Selectivity index, ratio of IC50 for human Detroit 551 cells to IC50 for human BT-483 cells; type: functional
[2] = Mean retention time in CD1 mouse at 20 mg/ kg, po; type: ADME, organism-based; parameters: dose 20 mg/ kg, route oral; conditions: in vivo
How it was run: (§1)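 Male CD-1 (Crl.) mice, 22-24 g, fasted 4 h before dosing; single oral gavage of 20 mg/kg as a suspension in 0.5% methylcellulose/water, 10 mL/kg. Cardiac-puncture plasma (K-EDTA) taken predose to 27 h, three mice per time point; LC-MS/MS quantification.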

[3] = Cmax in CD1 mouse at 20 mg/ kg, po; type: ADME, organism-based; parameters: dose 20 mg/ kg, route oral; conditions: in vivo; how it was run: as §1
Homo sapiens = species: Homo sapiens; test: Inhibition of human topoisomerase 2 assessed as decrease in pBR322 mobility on agarose gel at 10 uM by electrophoresis
How it was run: (§2)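 Enzyme preincubated with compound before DNA addition; reaction run 30 min at 37 °C and stopped with SDS. Products resolved on 1% agarose, stained with ethidium bromide, quantified by densitometry.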

[4] = Cell cycle arrest in human BT-483 cells assessed as accumulation at sub-G1 phase at 10 uM after 24 hrs by flow cytometry; type: functional, cell-based
How it was run: (§3)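 BT483 cells exposed to 0, 1, 3 or 10 μM for 24 h, then stained with propidium iodide and analysed for DNA content by flow cytometry. The subdiploid (sub-G1) peak, expressed as a percentage of the whole population, is scored as apoptotic.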

[5] = Cell cycle arrest in human BT-483 cells assessed as accumulation at sub-G1 phase at 3 uM after 24 hrs by flow cytometry; type: functional, cell-based; how it was run: as §3
Detroit 551 [6] = test: Selectivity index, ratio of IC50 for human Detroit 551 cells to IC50 for human SKHep cells; type: functional
[7] = AUC (0 to infinity) in CD1 mouse at 2 mg/ kg, iv; type: ADME, organism-based; parameters: time infinity, dose 2 mg/ kg, route intravenous; conditions: plasma
How it was run: (§4)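 Fasted male CD-1 (Crl.) mice, 22-24 g; single tail-vein bolus of 2.0 mg/kg in PEG400/ethanol/water (30/5/65), 10 mL/kg. Cardiac-puncture blood into K-EDTA at 0-27 h, three mice per time point; plasma analysed by LC-MS/MS after acetonitrile precipitation. Parameters calculated from mean plasma concentrations.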

[8] = AUC (0 to infinity) in CD1 mouse at 20 mg/ kg, po; type: ADME, organism-based; parameters: time infinity, dose 20 mg/ kg, route oral; conditions: plasma; how it was run: as §1
Detroit 551 [9] = test: Selectivity index, ratio of IC50 for human Detroit 551 cells to IC50 for human PC3 cells; type: functional
[10] = Inhibition of human topoisomerase 2 assessed as decrease in pBR322 mobility on agarose gel by electrophoresis; how it was run: as §2
Mus musculus [11] = test: Toxicity to BALB/c mouse assessed as change in blood urea nitrogen at 20 mg/kg, iv; type: organism-based; parameters: dose 20 mg/kg, route intravenous; conditions: in vivo
How it was run: (§5)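 BALB/c mice, 3 per group, randomized by body weight (stratified). Dosed iv via tail vein at 10, 20 or 40 mg/kg in PEG 400/ethanol/water (20/20/60), once every 3 days for 2 weeks; solvent controls. Weighed throughout. After a 24 h fast, heart blood was drawn under ether; GOT, GPT, BUN and creatinine were measured on an analyzer. Liver and kidney taken for H&E.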

Nucleic Acid = test: Binding affinity to pBR322; type: nucleic-acid assay; conditions: Escherichia coli
[12] = Volume of distribution at steady state in CD1 mouse at 2 mg/ kg, iv; type: ADME, organism-based; parameters: dose 2 mg/ kg, route intravenous; conditions: in vivo, read-out: Vdss; how it was run: as §4
Detroit 551 [13] = test: Selectivity index, ratio of IC50 for human Detroit 551 cells to IC50 for human A549 cells; type: functional
[14] = Half life in CD1 mouse at 2 mg/ kg, iv; type: ADME, organism-based; parameters: dose 2 mg/ kg, route intravenous; conditions: in vivo; how it was run: as §4
HeLa [15] = test: Cytotoxicity against human HeLa cells after 48 hrs by MTT assay; type: functional
How it was run: (§6)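 Cells grown in DMEM with 10% FBS at 37 °C and 5% CO2, seeded at 5 × 10^3 per well and allowed 24 h before drug. Serial dilutions from DMSO stocks applied for 48 h. MTT (2 mg/mL in PBS) added for 2 h, formazan dissolved in DMSO, absorbance read at 570 nm. GI50 interpolated by linear regression from at least three points in the 20-80% range; three independent experiments.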

Mus musculus [16] = test: Toxicity to BALB/c mouse assessed as change in body weight at 20 mg/kg, iv; type: organism-based; parameters: dose 20 mg/kg, route intravenous; conditions: in vivo; how it was run: as §5
[17] = Cell cycle arrest in human BT-483 cells assessed as accumulation at sub-G1 phase at 1 uM after 24 hrs by flow cytometry; type: functional, cell-based; how it was run: as §3
PC-3 = test: Cytotoxicity against human PC3 cells after 48 hrs by MTT assay; type: functional; conditions: PC-3, 48 h; how it was run: as §6
[18] = Cytotoxicity against human Detroit 551 cells after 48 hrs by MTT assay; type: cell-based; how it was run: as §6
Mus musculus [19] = test: Toxicity to BALB/c mouse assessed as survival rate at 20 mg/kg, iv; type: organism-based; parameters: dose 20 mg/kg, route intravenous; conditions: in vivo
How it was run: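 Balb/C athymic nude mice (6-8 weeks, ~20 g) bearing subcutaneous BT483 breast xenografts (0.5 × 10^6 cells). Treatment began at ~500 mm3 tumour volume: cosolvent formulation diluted in 5% dextrose, iv at 10 or 20 mg/kg once daily for 14 days; controls received vehicle. 3 animals per group. Survival was assessed by Kaplan-Meier analysis at study end, p < 0.05.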

[20] = Tmax in CD1 mouse at 20 mg/ kg, po; type: ADME, organism-based; parameters: dose 20 mg/ kg, route oral; conditions: in vivo; how it was run: as §1
[21] = Mean retention time in CD1 mouse at 2 mg/ kg, iv; type: ADME, organism-based; parameters: dose 2 mg/ kg, route intravenous; conditions: in vivo; how it was run: as §4
SAS [22] = test: Cytotoxicity against human SAS cells after 48 hrs by MTT assay; type: functional; how it was run: as §6
Mus musculus [23] = test: Toxicity to BALB/c mouse assessed as change in glutamic pyruvate transaminase at 20 mg/kg, iv; type: organism-based; parameters: dose 20 mg/kg, route intravenous; conditions: in vivo; how it was run: as §5
[24] = Apparent volume of distribution in CD1 mouse at 2 mg/ kg, iv; type: ADME, organism-based; parameters: dose 2 mg/ kg, route intravenous; conditions: in vivo, read-out: Vz; how it was run: as §4
SAS [25] = test: Selectivity index, ratio of IC50 for human Detroit 551 cells to IC50 for human SAS cells; type: functional
A549 = test: Cytotoxicity against human A549 cells after 48 hrs by MTT assay; type: functional; conditions: A549, 48 h; how it was run: as §6
[26] = Cytotoxicity against human BT-483 cells after 48 hrs by MTT assay; type: functional; conditions: BT-483, 48 h; how it was run: as §6
HeLa [27] = test: Selectivity index, ratio of IC50 for human Detroit 551 cells to IC50 for human HeLa cells; type: functional

SMILES: COc1ccc2c(c1)/C(=N\OCCN1CCCC1)c1c-2c(O)nc2ccccc12
- RatioGI50 (Detroit 551 [1]): 15.75
- MRT [2]: 3.4 h
- Cmax [3]: 63 ng/mL
- inhibition (Homo sapiens): 60%
- Activity [4]: 88%
- Activity [5]: 58%
- RatioGI50 (Detroit 551 [6]): 10.03
- AUC(0-inf) [7]: 172 ng·h/mL
- AUC(0-inf) [8]: 187 ng·h/mL
- RatioGI50 (Detroit 551 [9]): 6.8
- IC50 [10]: 8260 nM
- Activity (Mus musculus [11]): Non-toxic
- Activity (Nucleic Acid): Active
- Vd [12]: 12.3 L/kg
- RatioGI50 (Detroit 551 [13]): 13.98
- half-life [14]: 1.5 h
- GI50 (HeLa [15]; read-out: GI50): 230 nM
- GI50 (HeLa [15]; read-out: pGI50 (converted)): 229 nM
- Activity (Mus musculus [16]): Non-toxic
- Activity [17]: 43%
- GI50 (PC-3): 1830 nM
- GI50 at 48 h [18]: 12400 nM
- Activity (Mus musculus [19]): Non-toxic
- Tmax [20]: 1 h
- MRT [21]: 1.1 h
- GI50 (SAS [22]): 840 nM
- Activity (Mus musculus [23]): Non-toxic
- Vd [24]: 25.5 L/kg
- RatioGI50 (SAS [25]): 14.81
- GI50 (A549): 890 nM
- GI50 [26]: 790 nM
- RatioGI50 (HeLa [27]): 54.09
